# According to article PMC6347715 (Proceedings of the National Academy of Sciences of the …, 2019):
# Key:
# [1] = system: Wolbachia in female adult L. sigmodontis; test: L. sigmodontis gerbil model: Wolbachia load; format: in vivo, Litomosoides sigmodontis; conditions: 18 wk post treatment
# Summary of the method: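 Female gerbils aged 6–8 wk were infected by exposure to Ornithonyssus bacoti mites carrying L. sigmodontis L3. Treatment started 13 wk after infection, with animals randomised into groups of n = 5–9. Test compound in PEG300/propylene glycol/water (55/25/20) was given by oral gavage at 2.5 mL/kg. At necropsy 18 wk after treatment start, worms were recovered from the serous cavities. Wolbachia was measured by ftsZ qPCR in 5–20 individual female worms. Groups were compared with untreated controls by Kruskal–Wallis with Dunn's test.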
# [2] = Permeability in LLC-PK1 cell assay; format: in vitro ADME; conditions: pig
# B. malayi = test: Adult B. malayi SCID mouse model: parasitology readout; format: in vivo, Brugia malayi; conditions: over the 6 wk of observation post treatment
# pKa = format: physicochemical
# [3] = system: Wolbachia within B. malayi mf; test: B. malayi microfilaria time-kill assay; format: cell-based, Brugia malayi; conditions: drug concentration 10 times EC50; exposures 1, 2, 6 d
# Summary of the method: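 This is a time-kill variant of the 6-d B. malayi mf assay: 8,000 mf per well in supplemented RPMI at 37 °C, 5% CO2. Drug was removed by a wash step on the indicated exposure day. Wolbachia was then quantified by wsp/gst qPCR, with five replicates per time point per treatment. Results come from one experiment.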
# [4] = Solubility in fasted state-simulated intestinal fluid; format: physicochemical
# L. sigmodontis = L. sigmodontis gerbil model: parasitology readout; format: in vivo, Litomosoides sigmodontis
# Summary of the method: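 Gerbils were infected with L. sigmodontis via mites and given oral treatment from 13 wk post infection. Starting at 12 wk post infection, 10 µL of saphenous-vein blood was taken every two weeks and diluted in 300 µL Hinkelmann solution. Samples were centrifuged at 400 × g for 5 min, and the pellet was resuspended in 1 mL. Total mf were counted microscopically in a Sedgewick Rafter chamber, with follow-up to 18 wk after treatment start.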
# CYP2C9 = CYP2C9 (Homo sapiens, UniProt P11712); test: CYP2C9 inhibition; format: in vitro ADME
# Chain of CYP2C9 (P11712 whole entry): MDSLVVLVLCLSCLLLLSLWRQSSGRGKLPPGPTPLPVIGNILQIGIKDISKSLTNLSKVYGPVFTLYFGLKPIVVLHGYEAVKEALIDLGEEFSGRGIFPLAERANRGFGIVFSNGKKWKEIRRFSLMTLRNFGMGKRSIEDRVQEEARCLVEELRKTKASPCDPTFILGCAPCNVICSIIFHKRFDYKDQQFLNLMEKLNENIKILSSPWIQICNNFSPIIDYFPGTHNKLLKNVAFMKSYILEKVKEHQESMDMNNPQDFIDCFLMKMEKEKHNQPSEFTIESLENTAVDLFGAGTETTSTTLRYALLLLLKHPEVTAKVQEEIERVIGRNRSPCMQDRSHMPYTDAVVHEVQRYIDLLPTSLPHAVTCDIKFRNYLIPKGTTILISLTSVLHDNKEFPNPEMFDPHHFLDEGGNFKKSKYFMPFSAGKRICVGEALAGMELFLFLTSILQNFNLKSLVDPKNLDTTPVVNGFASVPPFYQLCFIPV
# [5] = system: Wolbachia pipientis (wAlbB) in C6/36 cells; test: Anti-Wolbachia cell-based assay; conditions: C6/36, read-out: EC50 anti-Wolbachia, cell assay
# [6] = system: CYP1A, CYP2C9, CYP2C19, CYP2D6, CYP3A; test: Time-dependent inhibition of five major human CYP450 isoforms; format: in vitro ADME
# Mouse PK in BALB/c mice = conditions: in vivo
# P-gp = P-gp (Homo sapiens, UniProt P08183); test: P-gp-mediated efflux; format: in vitro ADME; conditions: not told
# Chain of P-gp (P08183 whole entry): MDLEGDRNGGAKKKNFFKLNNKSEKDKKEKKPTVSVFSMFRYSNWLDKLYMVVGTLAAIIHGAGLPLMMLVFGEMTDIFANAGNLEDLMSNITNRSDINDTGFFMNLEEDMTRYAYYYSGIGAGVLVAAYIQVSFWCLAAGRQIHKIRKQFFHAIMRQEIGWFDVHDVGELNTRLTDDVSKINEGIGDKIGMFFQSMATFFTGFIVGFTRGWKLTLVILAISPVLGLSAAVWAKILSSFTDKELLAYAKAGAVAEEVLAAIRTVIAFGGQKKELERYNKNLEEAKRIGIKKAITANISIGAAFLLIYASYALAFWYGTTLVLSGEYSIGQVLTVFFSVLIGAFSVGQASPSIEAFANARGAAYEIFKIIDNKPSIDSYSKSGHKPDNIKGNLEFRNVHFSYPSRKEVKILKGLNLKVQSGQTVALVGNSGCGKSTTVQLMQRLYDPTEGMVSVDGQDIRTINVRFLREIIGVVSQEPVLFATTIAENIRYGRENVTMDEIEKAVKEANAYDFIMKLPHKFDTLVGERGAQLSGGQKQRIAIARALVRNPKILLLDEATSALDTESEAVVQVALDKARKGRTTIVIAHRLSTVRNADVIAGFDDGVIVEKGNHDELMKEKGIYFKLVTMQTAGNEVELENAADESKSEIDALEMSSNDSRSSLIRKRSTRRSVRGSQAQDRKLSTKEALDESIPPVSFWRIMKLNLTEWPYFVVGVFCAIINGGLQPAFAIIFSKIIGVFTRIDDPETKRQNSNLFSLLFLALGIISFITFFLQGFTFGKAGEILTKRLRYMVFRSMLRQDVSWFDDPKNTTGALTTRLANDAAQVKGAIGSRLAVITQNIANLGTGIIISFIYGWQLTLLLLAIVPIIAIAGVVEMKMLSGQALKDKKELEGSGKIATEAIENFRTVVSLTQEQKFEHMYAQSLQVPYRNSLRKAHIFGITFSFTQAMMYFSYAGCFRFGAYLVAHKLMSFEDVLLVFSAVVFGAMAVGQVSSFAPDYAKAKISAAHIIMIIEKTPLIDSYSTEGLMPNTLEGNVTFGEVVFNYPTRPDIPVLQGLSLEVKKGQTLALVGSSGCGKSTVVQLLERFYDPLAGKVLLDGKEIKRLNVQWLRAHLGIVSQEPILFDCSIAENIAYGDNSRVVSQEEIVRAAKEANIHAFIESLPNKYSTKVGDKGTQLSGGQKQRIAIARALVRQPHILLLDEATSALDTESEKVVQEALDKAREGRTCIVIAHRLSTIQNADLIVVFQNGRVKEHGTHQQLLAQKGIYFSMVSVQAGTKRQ
# CYP3A4 = CYP3A4 induction; format: in vitro ADME; conditions: human
# [7] = system: Wolbachia within female B. malayi adult parasites; test: Adult B. malayi SCID mouse model: Wolbachia load; format: in vivo, Brugia malayi; conditions: 100 mg/kg, 7 d orally
# [8] = Aqueous solubility in pH 7.4 PBS buffer; format: physicochemical
compound,measurement,setting,value
"C[C@H]1COCCN1c1nc(NCc2cccnc2C(F)(F)F)c2cccnc2n1 [AWZ1066S, (S)-2-(3-methylmorpholino)-N-((2-(trifluoromethyl)pyridin-3-yl)methyl)pyrido[2,3-d]pyrimidin-4-amine]",Wolbachia load reduction compared with control untreated animals,[1]; 50 mg/kg orally twice daily 7 d,> 99%
same,Wolbachia load reduction compared with control untreated animals,[1]; 100 mg/kg orally twice daily 7 d,> 99%
same,Papp,[2],7.4 ×10⁻⁶ cm/s
same,mice in which release of mf was completely prevented,B. malayi,9/10
same,Ames test result,Ames test,negative
same,pKa,pKa,5.6
same,drug exposure needed for maximum reduction of Wolbachia,[3],1 days
same,solubility,[4],560 µg/mL
same,time from which peripheral blood microfilaremia began to decline,L. sigmodontis; 7-d treatment,6 wk post treatment
same,time from which amicrofilaremia was evident,"L. sigmodontis; 7-d treatment groups, sustained until 18 wk",14 wk post treatment
same,IC50,CYP2C9,9.7 µM
same,EC50,[5],0.0025 ± 0.0004 µM
same,time-dependent inhibition,[6],does not show any time-dependent inhibition
same,bioavailability,"Mouse PK in BALB/c mice; BALB/c SCID, po",54 to 91%
same,clearance,"Mouse PK in BALB/c mice; iv, 5 mg/kg, total clearance, dosed intravenously",7.83 mL/min/kg
same,efflux ratio,P-gp,7.8
same,IC50,CYP3A4,37 µM
same,Wolbachia reduction compared with the vehicle group,[7],98%
same,solubility,[8],238 µM
